Arrestin-AP2 inh: inhibitors of beta-arrestin/AP2 binding, primary screen, biochemical, GPCR trafficking, flow cytometry | 340,000 tested, 0.31% active | AID 504490, 2011 | FITC-arrestin peptide / GST-AP2 beads; AP2 beta2 appendage carries R879A mutation | inhibition, % at 10 µM;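 active means inhibition above a set limit, near 3 SD of compounds lacking own fluorescence, cut at about 54% in these data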;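 further: plate controls were DMSO wells for no effect and 5 µM unlabelled arrestin peptide for full effect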
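test system = AP2 appendage R879A on GSH beads | buffer or medium = PBS plus Tween 20 (0.05%) and BSA (0.1%) | incubation = 12 min plus 1 h, RT | detection = bead flow cytometry, FITC channel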
ABCB6 inh MLPCN: ABCB6 transporter inhibitors, primary screen, K562-ABCB6 cells, flow cytometry, MLPCN library. K562-ABCB6 porphyrin accumulation, 1 h; hits give low values. 360,000 tested, 0.19% active. fluorescence ratio to DMSO, % at 10 µM. ATP-binding cassette sub-family B member 6 (Homo sapiens), Q9NP58;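 active means fluorescence ratio to DMSO below 75%, the collection mean minus 3 SD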;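 further: signal is porphyrin accumulated inside mitochondria; 100% equals median channel fluorescence of DMSO control wells; lower ratio means ABCB6 inhibition with less porphyrin fluorescence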
Exocytosis inh: LAMP-1 surface exposure blockers, TALL-104 cells – cell-based, flow cytometry, MLPCN library, primary screen | TALL-104 LAMP-1 surface exposure; cells stimulated with thapsigargin and PMA | inhibition, % at 10 µM | 360,000 tested, 0.66% active | AID 651702, 2012;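 active means inhibition above about 55%, limit read from the data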
CendR NRP1 mod: modulators of CendR peptide binding to NRP-1, primary screen, biochemical, fluorescence polarization, uHTS; Neuropilin-1 (Homo sapiens), O14786; FAM-RPARPAR peptide binding to NRP-1; inhibition, % at 25 µM; 360,000 tested, 0.85% active;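 active means inhibition or corrected inhibition above about 18%, plus a signal ratio from 0.5 to 1.5, limit read from the data, passing the limit was not always enough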
Target sequence (O14786 whole entry, looked up): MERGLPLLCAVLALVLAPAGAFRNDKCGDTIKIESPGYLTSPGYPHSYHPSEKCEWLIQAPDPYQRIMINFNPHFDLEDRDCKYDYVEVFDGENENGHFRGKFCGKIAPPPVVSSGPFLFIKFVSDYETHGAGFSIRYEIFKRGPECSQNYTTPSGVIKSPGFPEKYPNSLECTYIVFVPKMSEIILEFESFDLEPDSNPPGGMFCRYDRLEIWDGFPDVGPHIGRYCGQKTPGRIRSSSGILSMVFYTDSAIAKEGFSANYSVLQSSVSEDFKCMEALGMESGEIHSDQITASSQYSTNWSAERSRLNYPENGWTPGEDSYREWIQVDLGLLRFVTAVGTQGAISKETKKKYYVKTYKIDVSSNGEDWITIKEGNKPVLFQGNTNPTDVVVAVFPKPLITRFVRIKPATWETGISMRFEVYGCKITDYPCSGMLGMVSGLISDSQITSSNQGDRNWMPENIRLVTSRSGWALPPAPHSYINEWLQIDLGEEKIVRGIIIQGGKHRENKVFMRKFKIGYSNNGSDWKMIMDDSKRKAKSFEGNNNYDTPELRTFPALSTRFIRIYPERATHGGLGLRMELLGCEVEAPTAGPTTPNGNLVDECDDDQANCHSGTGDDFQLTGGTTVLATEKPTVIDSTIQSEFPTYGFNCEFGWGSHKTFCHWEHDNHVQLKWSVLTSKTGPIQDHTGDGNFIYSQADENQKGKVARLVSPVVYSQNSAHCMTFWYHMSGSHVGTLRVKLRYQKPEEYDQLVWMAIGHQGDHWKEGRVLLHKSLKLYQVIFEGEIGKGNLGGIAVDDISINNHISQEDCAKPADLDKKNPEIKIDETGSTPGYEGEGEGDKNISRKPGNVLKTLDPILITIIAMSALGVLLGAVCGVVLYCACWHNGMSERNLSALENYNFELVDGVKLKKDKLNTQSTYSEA
Myeloid diff MLP: induction of myeloid progenitor differentiation, primary screen, cell-based, flow cytometry, MLPCN library; 360,000 tested, 1% active; calls only at 10 µM; ER-HoxA9 myeloid progenitors, lysozyme-GFP differentiation;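 active means normalized GFP-positive differentiation at or above the plate's own cutoff, the solvent-only control mean plus 3 SD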;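 further: cells exposed to compound for four days before flow analysis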
ATG4B inh: ATG4B protease inhibitors, primary screen, biochemical, fluorescence, uHTS; ATG4B cleavage of LC3-PLA2, NBD-HPC fluorescence, 1 h; inhibition, % at 8.33 µM; 340,000 tested, 0.51% active; in the data active means inhibition above about 40%
Granule exo CP1: inhibitors of lytic granule exocytosis, confirmation, TALL-104 cells, flow cytometry, Cherry Pick01 | AID 651954, 2012 | 1,500 tested, 11% active | inhibition, % at 10 µM | shares compounds with Exocytosis inh | LAMP-1 externalization; stimulated with PMA plus thapsigargin; in the data active means inhibition above about 60%;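 further: 0% = stimulated vehicle wells and 100% = unstimulated wells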
Starred values were filed as active, the others as inactive. Most compounds without a hit are left out; they make up all but 3.3% or so of the library.

CCCNC(=O)C1(C)CCN(Cc2ccc(C)c3ccccc23)C1 (centres undefined) was read as ABCB6 inh MLPCN 96.0, Exocytosis inh 1.1, CendR NRP1 mod -3.4 and Myeloid diff MLP inactive.
`Cc1ccc(/C=C2\SC(=S)N(Cc3ccccc3)C2=O)o1` gave Arrestin-AP2 inh 27.9, ABCB6 inh MLPCN 118.0, Exocytosis inh 1.1, CendR NRP1 mod -88.1, Myeloid diff MLP inactive and ATG4B inh 33.3.
For COc1cc(C(C)=O)ccc1OCC(=O)NCC(c1ccc(F)cc1)N1CCOCC1 (centres undefined) the results were Arrestin-AP2 inh 12.9, ABCB6 inh MLPCN 103.0, Exocytosis inh 61.6*, CendR NRP1 mod 4.3, Myeloid diff MLP inactive, ATG4B inh -5.5 and Granule exo CP1 -4.7.
Screening O=C(CN1C(=O)NC2(CCCC2)C1=O)NCc1ccco1 returned Arrestin-AP2 inh -9.6, ABCB6 inh MLPCN 98.0, Exocytosis inh -0.3, CendR NRP1 mod -6.4, Myeloid diff MLP inactive and ATG4B inh -10.1.
Screening COc1cc(-c2coc3c(C(=O)NCc4ccc(OC)c(OC)c4)cccc23)ccc1O returned ABCB6 inh MLPCN 89.0, Exocytosis inh 66.1*, CendR NRP1 mod 4.8, Myeloid diff MLP inconclusive and Granule exo CP1 91.6*.
For O=C(NC1CCN(C(=S)NCc2ccco2)CC1)c1cccc(F)c1 the results were Arrestin-AP2 inh -0.6, ABCB6 inh MLPCN 95.0, Exocytosis inh -1.2, CendR NRP1 mod 4.1, Myeloid diff MLP inactive and ATG4B inh -8.8.
Cn1c(SCC(=O)NC2CC2)nnc1C(F)(F)F was read as Arrestin-AP2 inh -21.6, ABCB6 inh MLPCN 99.0, Exocytosis inh 4.4, CendR NRP1 mod -6.5, Myeloid diff MLP inactive and ATG4B inh -1.2.
COc1ccc(Nc2nc(-c3sc(C)nc3C)cs2)cc1 was read as Arrestin-AP2 inh -10.0, ABCB6 inh MLPCN 95.0, Exocytosis inh 81.8*, CendR NRP1 mod 6.5, ATG4B inh -10.0 and Granule exo CP1 1.3.
For C=C(C)COc1ccc(-c2[nH]ncc2-c2ccccc2)c(O)c1 the results were Arrestin-AP2 inh -1.3, ABCB6 inh MLPCN 107.0, Exocytosis inh 85.1*, CendR NRP1 mod 25.3*, Myeloid diff MLP inactive, ATG4B inh 7.3 and Granule exo CP1 4.1.
Screening CSc1ccccc1NC(=O)CN(C)C(=O)CCc1c[nH]c2ccccc12 returned Arrestin-AP2 inh -7.5, ABCB6 inh MLPCN 104.0, Exocytosis inh 62.5*, CendR NRP1 mod -0.7, Myeloid diff MLP inactive, ATG4B inh 2.8 and Granule exo CP1 -14.8.
For COC(=O)c1c(NC(=O)C2CC2)sc(C(=O)Nc2ccccc2)c1C the results were Arrestin-AP2 inh -8.0, ABCB6 inh MLPCN 99.0, Exocytosis inh 74.7*, CendR NRP1 mod -12.7, Myeloid diff MLP inactive, ATG4B inh -12.9 and Granule exo CP1 -13.7.
Screening CCN(CC)c1ccc(CN(C(=O)c2ccco2)C2CCS(=O)(=O)C2)cc1 (centres undefined) returned Arrestin-AP2 inh -0.2, ABCB6 inh MLPCN 100.0, Exocytosis inh 0.7, CendR NRP1 mod 14.9, Myeloid diff MLP inactive and ATG4B inh 2.5.
For O=C(Nc1ccc(-c2cn3ccccc3n2)cc1)c1cccs1 the results were Arrestin-AP2 inh 7.2, ABCB6 inh MLPCN 100.0, Exocytosis inh 71.9*, CendR NRP1 mod 0.3, Myeloid diff MLP inactive, ATG4B inh -3.6 and Granule exo CP1 48.2.
COc1ccccc1C(=O)Nc1c(C(=O)N(CCN(C)C)Cc2ccco2)oc2ccccc12 was read as Arrestin-AP2 inh 3.2, ABCB6 inh MLPCN 102.0, Exocytosis inh 65.8*, CendR NRP1 mod -3.3, Myeloid diff MLP inactive, ATG4B inh -17.7 and Granule exo CP1 1.9.
